Assays:
[1] = molecular target: T1, Glutamate receptor ionotropic, NMDA 2B (Homo sapiens, UniProt Q05586+Q13224); test: Binding affinity to NMDA NR2B receptor
[2] = molecular target: T1, Glutamate receptor ionotropic, NMDA 2B; test: Antagonist activity at NMDA NR2B receptor assessed as calcium flux; type: functional
[3] = Cmax in rat at 2 mg/kg, iv and 10 mg/kg, po; type: ADME, organism-based; details: in vivo
Summary of the method: (§1)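 Rats were dosed 2 mg/kg iv and 10 mg/kg po in separate arms. Plasma Cmax, plasma half-life, clearance and oral bioavailability were derived from these two dosings.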

[4] = Oral bioavailability in rat at 10 mg/kg; type: ADME, organism-based; details: in vivo; summary of the method: as §1
[5] = Half life in rat at 2 mg/kg, iv and 10 mg/kg, po; type: ADME, organism-based; details: in vivo; summary of the method: as §1
[6] = Clearance in rat at 2 mg/kg, iv and 10 mg/kg, po; type: ADME, organism-based; details: in vivo; summary of the method: as §1
Rattus norvegicus = test: Reduction in hyperalgesic response in po dosed carrageenan-induced hyperalgesia rat model; type: functional
Summary of the method: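 Carrageenan was used to induce hyperalgesia in rats, and test compound was given orally. Behavioral responses to noxious stimuli were scored, and the hyperalgesic response was expressed as % reduction versus control. ED50 was derived from oral dosing.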

T1 sequence (Q13224 whole entry, one chain of several): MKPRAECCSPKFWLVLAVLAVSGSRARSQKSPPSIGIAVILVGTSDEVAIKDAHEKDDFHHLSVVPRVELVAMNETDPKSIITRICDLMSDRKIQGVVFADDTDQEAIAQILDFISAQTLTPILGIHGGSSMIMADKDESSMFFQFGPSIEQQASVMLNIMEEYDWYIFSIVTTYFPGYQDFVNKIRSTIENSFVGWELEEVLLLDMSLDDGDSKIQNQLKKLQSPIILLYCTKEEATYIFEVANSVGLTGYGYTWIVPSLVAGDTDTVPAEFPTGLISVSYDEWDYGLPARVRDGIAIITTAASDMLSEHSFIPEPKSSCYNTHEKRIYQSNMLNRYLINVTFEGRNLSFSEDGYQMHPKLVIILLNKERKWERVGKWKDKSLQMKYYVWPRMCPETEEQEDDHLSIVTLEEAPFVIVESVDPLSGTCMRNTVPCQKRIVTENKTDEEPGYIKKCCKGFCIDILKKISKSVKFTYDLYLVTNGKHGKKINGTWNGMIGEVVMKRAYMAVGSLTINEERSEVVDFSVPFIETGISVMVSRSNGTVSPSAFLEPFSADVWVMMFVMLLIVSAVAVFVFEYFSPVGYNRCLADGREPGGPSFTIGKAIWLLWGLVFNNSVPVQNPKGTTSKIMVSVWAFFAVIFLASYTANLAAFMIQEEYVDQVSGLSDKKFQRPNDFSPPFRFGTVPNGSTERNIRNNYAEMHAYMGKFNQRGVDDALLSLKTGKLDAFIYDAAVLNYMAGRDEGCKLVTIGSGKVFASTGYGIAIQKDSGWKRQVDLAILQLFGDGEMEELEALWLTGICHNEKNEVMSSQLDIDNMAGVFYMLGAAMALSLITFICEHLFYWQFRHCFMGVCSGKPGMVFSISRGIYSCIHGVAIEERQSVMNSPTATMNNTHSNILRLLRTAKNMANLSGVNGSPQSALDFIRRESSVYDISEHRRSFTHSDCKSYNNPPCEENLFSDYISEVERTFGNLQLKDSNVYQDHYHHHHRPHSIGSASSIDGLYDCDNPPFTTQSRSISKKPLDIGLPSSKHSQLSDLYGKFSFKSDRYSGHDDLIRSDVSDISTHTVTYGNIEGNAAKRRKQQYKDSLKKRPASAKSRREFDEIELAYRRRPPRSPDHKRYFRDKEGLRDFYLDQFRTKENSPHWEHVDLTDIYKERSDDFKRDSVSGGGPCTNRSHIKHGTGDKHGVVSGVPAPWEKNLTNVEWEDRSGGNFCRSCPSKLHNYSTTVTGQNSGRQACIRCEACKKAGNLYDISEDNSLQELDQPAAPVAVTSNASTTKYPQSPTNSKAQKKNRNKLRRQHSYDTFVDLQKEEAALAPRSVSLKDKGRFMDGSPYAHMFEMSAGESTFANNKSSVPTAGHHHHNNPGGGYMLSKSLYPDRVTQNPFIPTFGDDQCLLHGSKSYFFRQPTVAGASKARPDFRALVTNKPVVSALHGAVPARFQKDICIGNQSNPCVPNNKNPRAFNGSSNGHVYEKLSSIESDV

SMILES	Ki [1] [nM]	IC50 [2] [nM]	further results
FC(F)(F)Oc1ccc(C2=NC(c3cc(Cl)cc(Cl)c3)CN2)cc1Cl (configuration not stated)	223	3670	–
FC(F)(F)Oc1ccc(C2=NCC(c3ccccc3C(F)(F)F)N2)cc1Cl (configuration not stated)	353	1270	–
FC(F)(F)Oc1ccc(C2=NCC(c3ccccc3OC(F)(F)F)N2)cc1Cl (configuration not stated)	505	3480	–
COc1ccccc1CN1Cc2cc(OC(F)(F)F)ccc2C1=N	3.6	5.9	Cmax [3]: 215 nM; bioavailability [4]: 5%; half-life [5]: 2 h; clearance [6]: 66 mL/min/kg; ED50 (Rattus norvegicus): 20 mg/kg
OC1CN=C(c2ccc(OC(F)(F)F)cc2)NC1c1ccccc1 (configuration not stated)	7350	–	–
FC(F)(F)Oc1ccc(C2=NC(c3cccc(Cl)c3)CN2)cc1 (configuration not stated)	296	1980	–
N=C1c2ccc(OC(F)(F)F)cc2CN1Cc1cccc(Cl)c1	8	49	–
FC(F)(F)Oc1ccc(C2=NCCCC(c3ccccc3)N2)cc1 (configuration not stated)	4200	–	–
N=C1c2ccc(OC(F)(F)F)cc2CN1Cc1cccc2ccoc12	2.2	12	–
COc1ccccc1C1CN=C(c2ccc(OC(F)(F)F)c(Cl)c2)N1 (configuration not stated)	75	108	–
FC(F)(F)Oc1ccc(C2=NC(c3cccc(Cl)c3)CN2)cc1Cl (configuration not stated)	66	266	–
Cc1cc(C)cc(CN2Cc3cc(OC(F)(F)F)ccc3C2=N)c1	2	39	–
